Data as given in ChEMBL document CHEMBL4339190, “2,6-Disubstituted imidazo[2,1-b][1,3,4]thiadiazole derivatives as potent staphylococcal biofilm inhibitors” (Eur J Med Chem, 2019).

Experiments:
Escherichia coli [1] = test: Antimicrobial activity against Escherichia coli ATCC 25922 assessed as growth inhibition of planktonic forms incubated for 24 hrs; format: organism-based; details: in vitro
In short: (§1)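 Broth microdilution in tryptic soy broth. Two-fold series 100 to 0.75 μg/mL made from a 1 mg/mL stock in 0.9% NaCl. Inoculum ~10⁶ cfu/mL taken from a 24 h culture, 37 °C 24 h.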

Staphylococcus aureus [2] = test: Antibiofilm activity against Staphylococcus aureus ATCC 25923 incubated for 24 hrs by crystal violet-staining based assay; format: functional
In short: (§2)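 Biofilm prevention: 0.5 McFarland inoculum (2.5 µL) in 100 µL TSB with 2% w/v glucose, compound present from the start over 100–0.1 µg/mL, 37 °C 24 h. Washed with PBS, stained 0.1% w/v crystal violet 30 min, eluted with 33% v/v acetic acid, read at 570 nm. BIC50 (50% inhibition versus untreated control) derived by linear regression; triplicate, repeated at least twice.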

Pseudomonas aeruginosa [3] = test: Antimicrobial activity against Pseudomonas aeruginosa ATCC 15442 assessed as growth inhibition of planktonic forms incubated for 24 hrs; format: organism-based; details: in vitro; in short: as §1
Staphylococcus aureus [4] = test: Antimicrobial activity against Staphylococcus aureus ATCC 25923 assessed as growth inhibition of planktonic forms incubated for 24 hrs; format: organism-based; details: in vitro; in short: as §1
Staphylococcus aureus [5] = test: Antibiofilm activity against Staphylococcus aureus ATCC 6538 incubated for 24 hrs by crystal violet-staining based assay; format: functional; in short: as §2
Escherichia coli [6] = test: Antibiofilm activity against Escherichia coli ATCC 25922 assessed as inhibition of biofilm formation at 100 ug/ml incubated for 24 hrs by crystal violet-staining based assay; format: functional; details: ATCC 25922, 24 h
[7] = tested on: Staphylococcus epidermidis; test: Antibiofilm activity against Staphylococcus epidermidis ATCC 12228 incubated for 24 hrs by crystal violet-staining based assay; format: functional; in short: as §2
Staphylococcus aureus [8] = test: Antimicrobial activity against Staphylococcus aureus ATCC 6538 assessed as growth inhibition of planktonic forms incubated for 24 hrs; format: organism-based; details: in vitro; in short: as §1
Pseudomonas aeruginosa [9] = test: Antibiofilm activity against Pseudomonas aeruginosa ATCC 15442 incubated for 24 hrs by crystal violet-staining based assay; format: functional; in short: as §2
[10] = tested on: Staphylococcus epidermidis; test: Antimicrobial activity against Staphylococcus epidermidis ATCC 12228 assessed as growth inhibition of planktonic forms incubated for 24 hrs; format: organism-based; details: in vitro; in short: as §1
Pseudomonas aeruginosa [11] = test: Antibiofilm activity against Pseudomonas aeruginosa ATCC 15442 assessed as inhibition of biofilm formation at 100 ug/ml incubated for 24 hrs by crystal violet-staining based assay; format: functional; details: ATCC 15442, 24 h

Compound | MIC (Escherichia coli [1]) | MBIC50 (Staphylococcus aureus [2]) | inhibition (Staphylococcus aureus [2]) | MIC (Pseudomonas aeruginosa [3]) | MIC (Staphylococcus aureus [4]) | MBIC50 (Staphylococcus aureus [5]) | inhibition (Staphylococcus aureus [5]) | inhibition at 100 µg/mL (Escherichia coli [6]) | MBIC50 [7] | inhibition [7] | MIC (Staphylococcus aureus [8]) | MBIC50 (Pseudomonas aeruginosa [9]) | inhibition (Pseudomonas aeruginosa [9]) | MIC [10] | inhibition at 100 µg/mL (Pseudomonas aeruginosa [11])
O=[N+]([O-])c1ccc(-c2cn3nc(-c4c[nH]c5ccc(Br)cc45)sc3n2)cc1 | > 100 µg/mL | 23.9 µM | Dose-dependent effect | > 100 µg/mL | > 100 µg/mL | 27 µM | Dose-dependent effect | < 15% | 19.1 µM | Dose-dependent effect | > 100 µg/mL | 43.3 µM | Dose-dependent effect | > 100 µg/mL | 
Br.Fc1ccc(-c2cn3nc(-c4c[nH]c5ccc(Cl)cc45)sc3n2)cc1 | > 100 µg/mL | 51.3 µM | Dose-dependent effect | > 100 µg/mL | > 100 µg/mL | 24.2 µM | Dose-dependent effect | < 15% | 100.7 µM | Dose-dependent effect | > 100 µg/mL |  |  | > 100 µg/mL | < 15%
Br.COc1ccc(OC)c(-c2cn3nc(-c4c[nH]c5ccc(Br)cc45)sc3n2)c1 | > 100 µg/mL | 26.4 µM | Dose-dependent effect | > 100 µg/mL | > 100 µg/mL | 16.5 µM | Dose-dependent effect | < 15% | 36.1 µM | Dose-dependent effect | > 100 µg/mL |  |  | > 100 µg/mL | < 15%
Br.Cn1cc(-c2nn3cc(-c4ccc(F)cc4)nc3s2)c2ccccc21 | > 100 µg/mL | 8.6 µM | Dose-dependent effect | > 100 µg/mL | > 100 µg/mL | 17.9 µM | Dose-dependent effect | < 15% | 68.9 µM | Dose-dependent effect | > 100 µg/mL |  |  | > 100 µg/mL | < 15%
Br.O=[N+]([O-])c1ccc(-c2cn3nc(-c4c[nH]c5ccc(Cl)cc45)sc3n2)cc1 | > 100 µg/mL | 55.3 µM | Dose-dependent effect | > 100 µg/mL | > 100 µg/mL | 35.8 µM | Dose-dependent effect | < 15% | 28.5 µM | Dose-dependent effect | > 100 µg/mL |  |  | > 100 µg/mL | < 15%
O=[N+]([O-])c1ccc(-c2cn3nc(-c4c[nH]c5ccccc45)sc3n2)cc1 | > 100 µg/mL | 47.5 µM | Dose-dependent effect | > 100 µg/mL | > 100 µg/mL | 20.2 µM | Dose-dependent effect | < 15% | 41.2 µM | Dose-dependent effect | > 100 µg/mL |  |  | > 100 µg/mL | < 15%
Br.COc1ccc(OC)c(-c2cn3nc(-c4cn(C)c5ccccc45)sc3n2)c1 | > 100 µg/mL | 24.3 µM | Dose-dependent effect | > 100 µg/mL | > 100 µg/mL | 3.6 µM | Dose-dependent effect | < 15% | 25 µM | Dose-dependent effect | > 100 µg/mL |  |  | > 100 µg/mL | 
COc1ccc(OC)c(-c2cn3nc(-c4cn(C)c5ccc(Cl)cc45)sc3n2)c1 | > 100 µg/mL | 163 µM | Dose-dependent effect | > 100 µg/mL | > 100 µg/mL | 69.4 µM | Dose-dependent effect | < 15% | 8.1 µM | Dose-dependent effect | > 100 µg/mL |  |  | > 100 µg/mL | < 15%
Br.c1ccc(-c2cn3nc(-c4c[nH]c5ccccc45)sc3n2)cc1 | > 100 µg/mL | 35.9 µM | Dose-dependent effect | > 100 µg/mL | > 100 µg/mL | 46.5 µM | Dose-dependent effect | < 15% | 59.1 µM | Dose-dependent effect | > 100 µg/mL |  |  | > 100 µg/mL | < 15%
Br.COc1ccc(OC)c(-c2cn3nc(-c4cn(C)c5ccc(Br)cc45)sc3n2)c1 | > 100 µg/mL | 90.8 µM | Dose-dependent effect | > 100 µg/mL | > 100 µg/mL | 8.9 µM | Dose-dependent effect | < 15% | 52.3 µM | Dose-dependent effect | > 100 µg/mL | 28.5 µM | Dose-dependent effect | > 100 µg/mL | 
Br.Fc1ccc(-c2cn3nc(-c4c[nH]c5ccccc45)sc3n2)cc1 | > 100 µg/mL | 15.6 µM | Dose-dependent effect | > 100 µg/mL | > 100 µg/mL | 13.4 µM | Dose-dependent effect | < 15% | 30.8 µM | Dose-dependent effect | > 100 µg/mL | 47.4 µM | Dose-dependent effect | > 100 µg/mL | 
FC(F)(F)c1ccc(-c2cn3nc(-c4c[nH]c5ccc(Br)cc45)sc3n2)cc1 | > 100 µg/mL | 16.8 µM | Dose-dependent effect | > 100 µg/mL | > 100 µg/mL | 13.3 µM | Dose-dependent effect | < 15% | 19.2 µM | Dose-dependent effect | > 100 µg/mL |  |  | > 100 µg/mL | < 15%
Cn1cc(-c2nn3cc(-c4ccc(C(F)(F)F)cc4)nc3s2)c2cc(Cl)ccc21 | > 100 µg/mL |  |  | > 100 µg/mL | > 100 µg/mL |  |  |  |  |  | > 100 µg/mL |  |  | > 100 µg/mL | 
Br.Cn1cc(-c2nn3cc(-c4ccccc4)nc3s2)c2ccccc21 | > 100 µg/mL | 23 µM | Dose-dependent effect | > 100 µg/mL | > 100 µg/mL | 18.9 µM | Dose-dependent effect | < 15% | 47.9 µM | Dose-dependent effect | > 100 µg/mL |  |  | > 100 µg/mL | < 15%
Br.COc1cccc(-c2cn3nc(-c4c[nH]c5ccc(Cl)cc45)sc3n2)c1 | > 100 µg/mL | 31.6 µM | Dose-dependent effect | > 100 µg/mL | > 100 µg/mL | 15.1 µM | Dose-dependent effect | < 15% | 32.7 µM | Dose-dependent effect | > 100 µg/mL | 29 µM | Dose-dependent effect | > 100 µg/mL | 
Br.Cn1cc(-c2nn3cc(-c4ccc(C(F)(F)F)cc4)nc3s2)c2cc(Br)ccc21 | > 100 µg/mL |  |  | > 100 µg/mL | > 100 µg/mL |  |  |  |  |  | > 100 µg/mL |  |  | > 100 µg/mL | 
Br.COc1cccc(-c2cn3nc(-c4cn(C)c5ccc(Br)cc45)sc3n2)c1 | > 100 µg/mL | 16 µM | Dose-dependent effect | > 100 µg/mL | > 100 µg/mL | 12.4 µM | Dose-dependent effect | < 15% | 63.8 µM | Dose-dependent effect | > 100 µg/mL | 26.3 µM | Dose-dependent effect | > 100 µg/mL | 
